{"source": "paper PMC7217734", "about": "(Journal of biomolecular structure & dynamics, 2019)", "key": {"[1]": {"target": "T1, peptide 91a (coil 1A of vimentin) (Homo sapiens, UniProt P08670, A91E/F96L/I92R/N93L/Q126R/Q127R/T94A/V121L)", "T1 sequence (P08670 with tags, fused parts or gaps V121L/Q126R/Q127R limits assumed)": "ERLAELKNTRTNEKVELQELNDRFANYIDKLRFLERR", "assay": "Isothermal titration calorimetry", "type": "binding", "conditions": "NANO ITC; 374a 0.540mM in syringe, 91a 0.095mM in cell", "method_in_brief": "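The peptides were dissolved in 10 mM Tris pH 8.0. In a low-volume nano calorimeter, the syringe peptide was titrated into the cell peptide in 20 injections of 2.5 µl. Raw heat rate was recorded in µJ/s, and each injection peak was integrated to µJ. The isotherm gave the dissociation constant and stoichiometry n.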"}, "Dynamic light scattering": {"assay": "Dynamic light scattering", "type": "physicochemical", "conditions": "25°C, 1 mg/ml; 50mM NaCl, 10mM Tris-HCl (pH 7.5); individual peptide"}}, "note": "Residues, ends and D or L forms follow the SMILES beside them."}
{"molecule": "CC[C@H](C)[C@H](NC(=O)[C@H](CCC(=O)O)NC(=O)[C@@H](NC(=O)[C@H](CC(=O)O)NC(=O)[C@H](CC(C)C)NC(=O)[C@H](C)NC(=O)[C@H](CCSC)NC(=O)[C@H](CCCCN)NC(=O)[C@@H](NC(=O)[C@H](CC(N)=O)NC(=O)[C@H](CC(C)C)NC(=O)[C@H](CC(C)C)NC(=O)[C@H](CC(=O)O)NC(=O)[C@H](CCC(N)=O)NC(=O)[C@H](Cc1ccc(O)cc1)NC(=O)[C@H](CCC(=O)O)NC(=O)[C@H](CCCNC(=N)N)NC(=O)[C@H](CCC(=O)O)NC(=O)[C@H](CC(C)C)NC(=O)[C@H](CCCNC(=N)N)NC(=O)[C@H](C)NC(=O)[C@H](CC(C)C)NC(=O)[C@H](CCC(=O)O)NC(=O)[C@@H](N)CCC(=O)O)C(C)C)[C@@H](C)CC)C(=O)N[C@@H](C)C(=O)N[C@H](C(=O)N[C@@H](Cc1ccc(O)cc1)C(=O)N[C@@H](CCCNC(=N)N)C(=O)N[C@@H](CCCCN)C(=O)N[C@@H](CC(C)C)C(=O)N[C@@H](CC(C)C)C(=O)N[C@@H](CCC(=O)O)C(=O)N[C@@H](C)C(=O)N[C@@H](CC(C)C)C(=O)N[C@@H](CCC(=O)O)C(=O)N[C@@H](CO)C(=O)N[C@@H](CCCNC(=N)N)C(=O)O)[C@@H](C)O", "note": "[peptide 374a] (H-EELARLEREYQDLLNVKMALDIEIATYRKLLEALESR-OH; N-terminus and C-terminus assumed)", "values": [{"measurement": "stoichiometric ratio n", "setting": "[1]", "value": "~1"}, {"measurement": "thermodynamic character of interaction, in words", "setting": "[1]", "value": "enthalpy-driven interaction"}, {"measurement": "aggregation by DLS, in words", "setting": "Dynamic light scattering", "value": "aggregation is occurring"}]}
